PKA-R1A act: activators of PKA-R1A complex | P00514+P68181 | PKA-R1A dissociation, Cy5-IP20 fluorescence polarization; scaled: DMSO 0%, 113 µM cGMP 100% | activation, % at 11.4 µM | hit rate 0.083% among 340,000 | AID 504707;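 active means percent activation above the mean of all tested compounds plus 3 SD, cut at about 19% in these data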;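 further: higher means more PKAc released from R1A so a rise in polarization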
SR-BI DiI inh: blocks mouse SR-BI lipid uptake from DiI-HDL; Q61009; ldlA[mSR-BI] CHO cells, DiI-HDL uptake fluorescence, 3 h; inhibition, % at 12.5 µM; hit rate 0.96% among 320,000; AID 488896;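 active means mean replicate inhibition of at least 70% and a set share of replicates each scoring 70 or more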
SR-BI uptake up: SR-BI HDL lipid transfer activation; activation, % at 12.5 µM; CHO ldlA[mSR-BI] cells, DiI-HDL uptake fluorescence, 3 h; 100 = double the neutral-control signal; hit rate 0.096% among 320,000;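 active means mean replicate activation of at least 60% and every replicate at or above 60%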
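Material – SR-BI-overexpressing, LDLR-lacking CHO cells · Medium – BSA-supplemented, HEPES-buffered Ham's F12, pH 7.4 · Doses – single concentration · Times – compound with DiI-HDL co-incubation, 3 h at 37 °C · Measured by – bottom-read fluorescence, 550/595 nm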
PKA-R2B act: activators of human PKA-R2B complex. P22694+P31323. PKA-R2B holoenzyme dissociation, Cy5-IP20 fluorescence polarization; R2B truncated from residue 108, S112A mutant; 0% DMSO only, 100% 113 µM cGMP. activation, % at 11.4 µM. hit rate 0.079% among 340,000. AID 504700;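 active means activation above a cutoff set at the mean over all compounds plus 3 SD, cut at about 18% in these data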;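 further: higher means more holoenzyme dissociation and a rise in polarization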
dFosB act: activators of mouse delta FosB homodimer; activation, % at 25 µM; P13346; AID 493131; purified delta FosB, TAMRA-CDK5 oligo fluorescence polarization; percent of positive-control signal above neutral wells; hit rate 0.99% among 340,000;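 active means mean activation above about 17%, with every replicate also reaching it, limit read from the data, passing the limit was not always enough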
CDK5 p35 inh: blocks human CDK5/p35 kinase activity; inhibition, % at 10 µM; hit rate 0.01% among 330,000; AID 488839; Q00535+Q15078; Recombinant CDK5/p35, ADP-Glo luminescence, 60 min;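 active means highest replicate inhibition of at least 50% and at least 75% of replicates reaching 50%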
Target sequence (Q00535 whole entry, looked up): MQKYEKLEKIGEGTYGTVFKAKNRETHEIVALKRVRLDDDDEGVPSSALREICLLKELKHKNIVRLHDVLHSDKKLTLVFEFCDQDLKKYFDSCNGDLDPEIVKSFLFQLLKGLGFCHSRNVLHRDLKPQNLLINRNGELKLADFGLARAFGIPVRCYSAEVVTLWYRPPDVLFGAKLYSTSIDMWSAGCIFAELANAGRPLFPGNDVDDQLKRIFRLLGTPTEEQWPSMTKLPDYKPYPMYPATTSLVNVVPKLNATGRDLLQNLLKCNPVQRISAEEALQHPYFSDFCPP
Target sequence (Q15078 whole entry, looked up): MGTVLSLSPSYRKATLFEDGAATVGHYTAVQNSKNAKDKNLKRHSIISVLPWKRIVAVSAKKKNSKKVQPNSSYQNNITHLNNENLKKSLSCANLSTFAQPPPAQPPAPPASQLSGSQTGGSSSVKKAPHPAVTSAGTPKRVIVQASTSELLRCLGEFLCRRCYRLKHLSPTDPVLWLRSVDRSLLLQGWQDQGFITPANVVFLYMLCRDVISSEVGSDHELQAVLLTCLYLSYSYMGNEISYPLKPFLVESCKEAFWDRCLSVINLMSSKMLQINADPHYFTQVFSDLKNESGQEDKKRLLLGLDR
Each line names hits and unclear results; the compound was inactive in the other large screens. Only some compounds are listed: those with a hit (about 2.1% of all), similar ones and a draw of the others.

CCCN(C(=O)c1ccc(N(C)S(=O)(=O)c2ccc(C)cc2)cc1)C1CCS(=O)(=O)C1 (stereo not drawn)	none
CCOc1cc(/C=C/c2ccc3cccc([N+](=O)[O-])c3n2)ccc1O	SR-BI DiI inh 80.8
O=C(Nc1ccc(N2CCCC2)cc1)c1cc2ccccc2o1	SR-BI DiI inh 72
O=C(Nc1ccc(N2CCCCC2)c(S(=O)(=O)Nc2ccccc2Cl)c1)c1cccnc1	none
C=CCn1c(SCc2ccccc2F)nc2cc(C(=O)O)ccc2c1=O	none
CCOc1ccccc1NCc1cc(=O)oc2cc(C)c(O)cc12	SR-BI DiI inh 74
C/C(=N\Nc1ccc([N+](=O)[O-])cc1)c1ccc(O)cc1	SR-BI DiI inh 74 (no result: PKA-R1A act, PKA-R2B act)
O=C(COC(=O)COc1cccc(Br)c1)Nc1c(Cl)cccc1Cl	SR-BI uptake up 374, dFosB act inconclusive
COc1ccc(OC)c(Nc2nc(NCCCN(C)C)nc(N)c2[N+](=O)[O-])c1	dFosB act 24.3
CN(C)C(=O)CCc1ccc2c3c([nH]c2c1)[C@]1(CCc2ccccc2)[C@@H](C(=O)N2CCCCC2)C[C@H](CC(=O)NCCCn2ccnc2)C(=O)N1CC3	none
Cc1cc(-c2cc(-c3ccc(Cl)cc3)on2)nc(NC2CCCC2)n1	none
COc1cc(/C=N/Nc2ccccc2)ccc1O	none
O=C(N/N=C/c1ccco1)c1cc(-c2ccccc2)nc2ccccc12	none
Cc1cc(C)n(C(=O)c2ccc([N+](=O)[O-])cc2Cl)n1	none
N#C/C(=C\Nc1ccccc1O)c1nc2ccccc2o1	SR-BI DiI inh 113
CCN(CC)c1ccc(/C=N/NC(=O)c2cccc(S(=O)(=O)Nc3ccccc3OC)c2)c(O)c1	SR-BI DiI inh 132.0
O=C(Nc1nc(-c2ccccc2)cs1)C1CCCCN1S(=O)(=O)c1ccc(Cl)cc1 (stereo not drawn)	none
COc1ccc(-c2cc(-c3cccs3)c(C#N)c(SCC(=O)NCc3ccccc3)n2)cc1	none
COCCCNc1nc(-c2ccncc2)nc2ccccc12	SR-BI DiI inh 75
Cc1cc(C)cc(SCc2noc(C(=O)NCCC(C)C)c2C(=O)NCCC(C)C)c1	none
Nc1nonc1C(=O)NCCNS(=O)(=O)c1ccc(Br)cc1	none
Cc1ccc(/C=N/Nc2cc(C)nc(NCc3ccccc3)n2)cc1	dFosB act 54.6
CCc1ccc([C@@H]2CC=C(C(=O)O)[C@H](c3ccc(C(C)(C)C)cc3)N2S(=O)(=O)c2ccc(C)cc2)cc1	none
COc1cccc(NC(=O)c2ccnc(N3CCC(C(=O)NCc4ccccc4OC)CC3)c2)c1	SR-BI DiI inh 87
COC(=O)C[C@H]1c2cc(F)cc(F)c2S(=O)(=O)N1C1CCN(Cc2ccccc2)CC1	none
C=CCN1C(=O)/C(=C2/Sc3ccc(OC)cc3N2C)SC1=NCc1ccccc1	none
CCc1noc(C)c1C(=O)N1CCCC(N2CCN(c3cccc(Cl)c3)CC2)C1 (stereo not drawn)	none
Clc1cccc(-c2cc3nc4c(c(N5CCOCC5)n3n2)CCCC4)c1	SR-BI DiI inh 77.2
O=C(N/N=C/c1ccc(N2CCOCC2)s1)c1ccccc1Br	none
Fc1ccc(CCN2CCN=C2Nc2ccccc2)cc1	SR-BI uptake up 67.8
CN(C)CCNC(=O)c1cccc2nc3cccc(F)c3nc12	dFosB act 33
O=C(CNC(=O)c1ccccc1)N=Nc1c(O)[nH]c2ccc(Br)cc12	dFosB act 46
Cc1ccccc1OCC(=O)NNC(=O)c1cc(S(=O)(=O)N2CCOCC2)ccc1N1CCCC1	none
COc1ccc(NC(=O)CSc2nc3n[nH]c(C)c3c(=N)n2-c2ccc(Cl)c(C)c2)cc1OC	dFosB act 44
CCOc1ccc(S(=O)(=O)N2CCC(C(=O)NC3CCCCC3)CC2)cc1	none
Cc1cc(C)cc(OCc2nnc(SCC(=O)N3CCN(c4ccccc4)CC3)o2)c1	SR-BI DiI inh 79
CCOc1ccc(N(CC(=O)N2CCc3ccccc32)S(=O)(=O)c2c(C)noc2C)cc1	none
Cc1ccc(-c2onc3ccc(C(=O)/C=C/N(C)C)cc23)cc1	none
CCCN1C(=O)/C(=C/c2ccco2)SC1=Nc1ccc(OC)cc1	SR-BI DiI inh 79
Cc1cc(/C=C\c2ccc3cc(N(C)C)ccc3[n+]2C)c(C)n1-c1ccccc1	SR-BI uptake up 166.2
CCN(CC)CCCNC(=O)C(C)n1nc(C)c2sc3ccccc3c2c1=O (stereo not drawn)	none
COc1ccc([N+](=O)[O-])cc1NC(=O)C(C)OC(=O)Cn1[nH]c(=O)c2ccccc2c1=O (stereo not drawn)	none
Cc1c(Cl)sn(-c2ccc(Cl)cc2)c1=O	SR-BI DiI inh 72
COc1cc(OC)cc(C(=O)NC(C)CNc2ccc(Cl)cc2[N+](=O)[O-])c1 (stereo not drawn)	SR-BI DiI inh 79
C=C(C)CN(CC)C(=O)CN1C(=O)NC(C)(c2ccc3ccccc3c2)C1=O (stereo not drawn)	none
Cc1ccc(/C=N/NC(=O)c2nnn(-c3nonc3N)c2CSc2ccccc2)s1	none
Oc1ccc(C[C@H]2CNC(=S)N2CC2CCCN2C[C@H](Cc2ccc(O)cc2)N2C[C@H](Cc3ccc(O)cc3)N(CC3CCCCC3)C2=S)cc1 (stereo partly drawn)	SR-BI uptake up 183.4
CCCN1C(=O)/C(=C\C=C2\N(CC)c3ccccc3C2(C)C)SC1=S	SR-BI DiI inh 87
O=C(NNc1ccc([N+](=O)[O-])cc1)Nc1ccccc1	none
COc1ccc(-c2nc(NC(=O)C3CC(=O)N(c4ccc5c(c4)OCCO5)C3)sc2C)cc1 (stereo not drawn)	SR-BI DiI inh 74
O=C(NC(=S)NNC(=O)c1ccccc1O)c1cccs1	SR-BI DiI inh 114.2
COc1cc(NC(=O)C2=C(N3CCOCC3)/C(=C/c3ccc(Cl)cc3)CC2)cc(OC)c1OC	SR-BI DiI inh 74
O=C(Nc1cccc([N+](=O)[O-])c1)c1cc2ccccc2cc1O	SR-BI DiI inh 129
NNC(=O)c1cc(C23CC4CC(CC(C4)C2)C3)nc2ccccc12	SR-BI DiI inh 89
CC(NC(=O)COC(=O)c1cc([N+](=O)[O-])ccc1N1CCOCC1)c1ccc(F)cc1 (stereo not drawn)	none
CCOc1ccc(NC(=O)CN(C)C(=O)c2cccnc2Sc2ccc(C)c(C)c2)cc1OCC	none
Cc1ccc(NC(=O)c2c(C)nc3ccccn23)cc1C	none
O=S(=O)(Nc1ccc(N2CCOCC2)cc1)c1c(F)cc(F)cc1Br	none (no result: SR-BI DiI inh, SR-BI uptake up)
COc1ccc(OC)c(NC(=O)COC(=O)CCCN=C2NS(=O)(=O)c3ccccc32)c1	none

High-throughput results from PubChem.
